{"data": "Results from different studies", "PPARA": "Peroxisome proliferator-activated receptor alpha (PPARA, Homo sapiens, UniProt Q07869)", "MMP1": "Interstitial collagenase (MMP1, Homo sapiens, UniProt P03956)", "OXSR1": "Serine/threonine-protein kinase OSR1 (OXSR1, Homo sapiens, UniProt O95747)", "note": "Compare with care: the assays were run in different laboratories."}
{"SMILES": "COC(=O)CC[C@H](NC(=O)[C@H](CC(C)C)NC(=O)OCc1ccccc1)C(=O)N[C@@H](Cc1cnc[nH]1)C(=O)N[C@@H](CC(=O)OC)C(=O)CF", "target": "Caspase-9 (CASP9, Homo sapiens, UniProt P55211)", "test": "enzyme activity, inhibitor", "conditions": "1 µM", "measurement": "inhibition", "result": "50%"}
{"SMILES": "C#Cc1n[nH]c2c(-c3cn([C@@H](C)c4ccccc4)c(=O)[nH]c3=O)cc(F)cc12", "target": "Inactive tyrosine-protein kinase PEAK1 (PEAK1, Homo sapiens, UniProt Q9H792)", "test": "enzyme activity, inhibitor", "conditions": "0.1 µM", "measurement": "inhibition", "result": "6.5%"}
{"SMILES": "Clc1cccc(-c2c[nH]c3nccc(N4CCOCC4)c23)c1", "target": "Serine/threonine-protein kinase 4 (STK4, Homo sapiens, UniProt Q13043)", "test": "thermal stability, DSF", "measurement": "ΔTm", "result": "> 7.4 °C"}
{"SMILES": "Cc1nn(C)cc1-c1nc2c(N3CCN(Cc4ccc(Cl)cc4)CC3)c(Cl)cnc2[nH]1", "target": "Serine/threonine-protein kinase 36 (STK36, Homo sapiens, UniProt Q9NRP7)", "test": "binding, competition with immobilised ligand", "conditions": "1 µM", "measurement": "remaining binding", "result": "74%"}
{"SMILES": "O=S(=O)(O)C(F)(F)C(F)(F)C(F)(F)C(F)(F)C(F)(F)C(F)(F)F", "target": "PPARA", "test": "reporter gene, agonist, luciferase", "system": "COS-7", "measurement": "Emax", "result": "67%"}
{"SMILES": "O=C(Nc1cccnn1)N1CCN([C@@H]2CCOc3cc(C(F)(F)F)ccc32)CC1", "target": "MMP1", "test": "cell-free assay", "conditions": "20 µM", "measurement": "inhibition", "result": "8%"}
{"SMILES": "CC1CCC(C(C)C)C(P(=O)(c2ccccc2)c2ccccc2)C1 (stereo not shown)", "target": "Potassium voltage-gated channel subfamily A member 5 (KCNA5, Homo sapiens, UniProt P22460)", "test": "ion current, inhibitor, patch clamp", "conditions": "1 µM", "measurement": "remaining activity", "result": "-94.5%"}
{"SMILES": "COc1ncccc1-c1cnn2ccc(N3CCN(C(=O)OC(C)C)CC3)nc12", "target": "Myosin-IIIa (MYO3A, Homo sapiens, UniProt Q8NEV4)", "test": "binding, competition with immobilised ligand", "conditions": "1 µM", "measurement": "remaining binding", "result": "95%"}
{"SMILES": "CN[C@@H](C)C(=O)N[C@@H](CNC(=O)c1ccc(S(=O)(=O)F)c(OC)c1)C(=O)N1CCC[C@H]1C(=O)N[C@@H]1CCc2c(F)cccc21", "target": "E3 ubiquitin-protein ligase XIAP, BIR3 (XIAP, Homo sapiens, UniProt P98170)", "test": "enzyme activity, inhibitor", "measurement": "kinact", "result": "0.0258 s⁻¹"}
{"SMILES": "COc1cc(Nc2ncc(F)c(Nc3ccc4c(n3)NC(=O)C(C)(C)O4)n2)cc(OC)c1OC", "target": "OXSR1", "test": "binding, competition with immobilised ligand", "conditions": "10 µM", "measurement": "inhibition", "result": "71%"}
{"SMILES": "CN1CCN(c2ccc(Nc3nccc(-c4ccccc4)n3)cc2C(F)(F)F)CC1", "target": "Calcium-dependent protein kinase 1 (CDPK1, Plasmodium falciparum, UniProt P62344)", "test": "binding", "conditions": "10 µM", "measurement": "remaining binding", "result": "13%"}
{"SMILES": "O=S(=O)(O)C(F)(F)C(F)(F)C(F)(F)C(F)(F)C(F)(F)C(F)(F)C(F)(F)C(F)(F)F", "target": "PPARA", "test": "reporter gene, agonist, luciferase", "measurement": "Emax", "result": "33%"}
{"SMILES": "C#Cc1n[nH]c2c(-c3cn([C@@H](C)c4ccccn4)c(=O)[nH]c3=O)cc(F)cc12", "target": "TRAF2 and NCK-interacting protein kinase (TNIK, Homo sapiens, UniProt Q9UKE5)", "test": "enzyme activity, inhibitor", "conditions": "0.1 µM", "measurement": "inhibition", "result": "-0.3%"}
{"SMILES": "O=C(O)C(F)(F)C(F)(F)C(F)(F)C(F)(F)C(F)(F)C(F)(F)F", "target": "PPARA", "test": "reporter gene, agonist, luciferase", "system": "COS-7", "measurement": "Emax", "result": "113%"}
{"SMILES": "COc1ccc(S(=O)(=O)N(CC(=O)NO)CC(C)C)cc1", "target": "MMP1", "test": "enzyme activity, inhibitor", "conditions": "0.1 µM", "measurement": "inhibition", "result": "2%"}
{"SMILES": "Nc1ncc(-c2nc(N3CCOCC3)nc(N3CCOCC3)n2)c(C(F)F)n1", "target": "OXSR1", "test": "binding, competition with immobilised ligand", "conditions": "10 µM", "measurement": "remaining binding", "result": "54%"}
